# Rows were chosen to be rich in hits. Some 2.3% of all compounds tested hit in one or more screens of this group.
# TRPC4 agonist = activators of mouse TRPC4 channel, primary screen, Fluo4 calcium, HEK293 TRPC4beta/mu-opioid cells. Short transient receptor potential channel 4 (Mus musculus), Q9QUQ5. Fluo4 calcium fluorescence; active compounds read high. B-score at 10 µM. 0.49% of 310,000 active. AID 2237, 2010;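 active = B-score above 5 SD of library B-scores, and initial fluorescence ratio not above library mean plus 5 SD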;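 also: positive B-score marks a calcium rise read as TRPC4 activation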
#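 Material: TRPC4beta and mu-opioid receptor HEK293 stable cells | Incubation: 45 min room-temperature Fluo4 loading, 110 s read | Detection: Kinetic Fluo4 calcium fluorescence | Measure: Integrated baseline-normalised fluorescence ratio, converted to per-well B score | Benchmarks: Low control buffer alone, high control maximal DAMGO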
# TRPC4 potent = positive allosteric modulators of TRPC4, primary screen, cell-based, mouse TRPC4beta, HEK293 mu-opioid, Fluo-4 calcium; Short transient receptor potential channel 4 (Mus musculus), Q9QUQ5; B-score at 10 µM; DAMGO EC20, Fluo-4 Ca2+ flux; active compounds read high; 0.42% of 310,000 active; AID 2227, 2009;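 active = B-score of calcium response area above 5 SD of library B-scores, with initial fluorescence ratio within 5 SD of library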;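 also: B-score of integrated fluorescence ratio over time as area under calcium response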
# TRPC4 block = inhibitors of mouse TRPC4 channel, primary screen, Fluo4 calcium, HEK293 TRPC4beta/mu-opioid cells | 0.39% of 300,000 active | DAMGO-evoked Fluo4 calcium flux; active compounds read low | B-score at 10 µM | Short transient receptor potential channel 4 (Mus musculus), Q9QUQ5;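 active = B-score over 3 SD under the library average, no early fluorescence shift, positive overall ratio signal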
#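 Assay system: HEK293 cells with stable TRPC4beta plus mu-opioid receptor expression; Probe or stimulus: DAMGO in two steps, submaximal then maximal; Dosing: single-point compound dosing; Measured by: Fluo4 calcium-dye fluorescence, kinetic read; Read-out basis: B score from integrated Fluo4 fluorescence ratio.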
# TRPC6 act = mouse TRPC6 channel activators, primary screen, cell-based, HEK293, membrane potential dye; Short transient receptor potential channel 6 (Mus musculus), Q61143; HEK293-TRPC6 membrane potential dye fluorescence; active compounds read high; B-score at 10 µM; 0.13% of 310,000 active;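 active = B-score of the integrated fluorescence ratio above library mean plus 3 SD, and starting fluorescence ratio within library mean plus 5 SD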;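 also: higher score means more depolarization so channel activation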
# Target sequence (Q61143 whole entry, looked up): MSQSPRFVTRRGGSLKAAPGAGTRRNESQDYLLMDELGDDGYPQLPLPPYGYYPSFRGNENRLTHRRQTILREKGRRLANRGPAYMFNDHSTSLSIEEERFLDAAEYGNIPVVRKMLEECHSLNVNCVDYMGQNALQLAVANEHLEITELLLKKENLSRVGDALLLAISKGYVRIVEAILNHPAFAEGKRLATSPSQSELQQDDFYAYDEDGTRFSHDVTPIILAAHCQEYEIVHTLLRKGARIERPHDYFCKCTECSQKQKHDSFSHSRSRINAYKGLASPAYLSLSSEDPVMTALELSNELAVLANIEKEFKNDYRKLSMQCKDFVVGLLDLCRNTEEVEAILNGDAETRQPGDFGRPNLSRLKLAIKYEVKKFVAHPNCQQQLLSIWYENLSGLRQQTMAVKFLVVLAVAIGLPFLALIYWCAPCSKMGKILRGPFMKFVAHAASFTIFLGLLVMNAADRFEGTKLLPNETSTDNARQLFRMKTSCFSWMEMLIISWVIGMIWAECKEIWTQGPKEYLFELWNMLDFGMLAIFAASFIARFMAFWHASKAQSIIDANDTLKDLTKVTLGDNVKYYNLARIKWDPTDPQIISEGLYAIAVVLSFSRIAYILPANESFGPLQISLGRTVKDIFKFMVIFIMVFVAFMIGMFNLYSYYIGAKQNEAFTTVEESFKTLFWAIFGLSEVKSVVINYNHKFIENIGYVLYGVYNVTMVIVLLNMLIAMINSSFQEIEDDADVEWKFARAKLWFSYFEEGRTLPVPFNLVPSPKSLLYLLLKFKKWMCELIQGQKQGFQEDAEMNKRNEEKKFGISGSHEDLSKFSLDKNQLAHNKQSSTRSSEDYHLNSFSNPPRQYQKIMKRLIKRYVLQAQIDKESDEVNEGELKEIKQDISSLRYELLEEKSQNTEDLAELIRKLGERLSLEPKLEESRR
# TRPC6 inh = mouse TRPC6 channel inhibitors, primary screen, cell-based, HEK293, membrane potential dye; Short transient receptor potential channel 6 (Mus musculus), Q61143; ACh-evoked depolarization; active compounds read low; B-score at 10 µM; 1.1% of 310,000 active;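 active = B-score under library mean minus 3 SD, initial fluorescence not abnormally high, positive integrated signal ratio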;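 also: B-score derived from integrated fluorescence ratio over the kinetic read; more negative B-score means stronger inhibition of depolarization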
# TRPC4 spec 2 = second selectivity test of TRPC6 inhibitors: effect on mouse TRPC4. shares compounds with TRPC6 inh. HEK293 TRPC4/MOR, membrane potential dye fluorescence; channel activated by saturating DAMGO dose. inhibition, % at 10 µM. 42% of 920 active;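 active = compounds whose fluorescence signal differed from control wells by over 3 SD, either direction, in both duplicate plates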
# TRPC4 spec = mouse TRPC4 modulation by TRPC6 hits, confirmation, selectivity assay for TRPC6 inhibitor project, cell-based, HEK293 TRPC4/mu-opioid, membrane potential dye; shares compounds with TRPC6 inh; membrane potential fluorescence; activity change, negative = inhibition, % at 10 µM; 61% of 920 active; AID 2777, 2010;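 active = rise or fall in signal beyond 3 SD of buffer-only wells in both replicate plates, either sign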;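 also: integrated kinetic ratio of fluorescence range over baseline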
# HEK293 MPD ctr 2-1 = nonspecific membrane potential effects, parental HEK293, confirmation, counter-screen for TRPC6 inhibitor project, cell-based, second counter screen; parental HEK293 membrane potential dye fluorescence; maximal acetylcholine challenge after compound addition; 31% of 920 active; signal change vs control, % at 10 µM; shares compounds with TRPC6 inh;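 active = membrane potential signal moving either way by over 3 SD of the maximum-effect control, in both duplicate plates, meaning non-specific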
# HEK293 MPD ctr-1 = membrane potential modulation in parental HEK293, confirmation, counter-screen for TRPC6 inhibitor project, cell-based; 60% of 920 active; parental HEK293 membrane potential dye fluorescence; membrane potential signal change, % at 10 µM; shares compounds with TRPC6 inh;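 active = membrane potential signal shifting up or down by more than 3 SD of buffer-only wells, on both duplicate plates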
# HEK293 MPD ctr-2 = parental HEK293 membrane potential modulation, confirmation, counter-screen for TRPC6 modulator project, cell-based; shares compounds with TRPC6 inh; membrane potential dye fluorescence; membrane potential signal change, % at 10 µM; 51% of 2,400 active;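 active = membrane potential signal moves up or down beyond 5 SD from buffer-only wells, on both duplicate plates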
# HEK293 MPD ctr 2-2 = parental HEK293 nonspecific activity of TRPC6 modulators, second screen; shares compounds with TRPC6 inh; inhibition, % at 10 µM; 14% of 2,400 active; AID 488926; membrane potential dye fluorescence; after compound, maximal acetylcholine stimulation;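 active = membrane potential signal drops by more than 5 SD from the mean control signal, in both duplicate plates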;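 also: plate controls were acetylcholine ECmax control wells for no effect and buffer only wells for full effect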
# TRPC4/MOR mod = TRPC4 modulation by TRPC6 hit compounds, confirmation, selectivity assay for TRPC6 modulator project, cell-based, HEK293 TRPC4/mu-opioid, membrane potential dye, mouse; shares compounds with TRPC6 inh; membrane potential fluorescence; percent change from control (negative = decrease, positive = increase), % at 10 µM; 69% of 2,400 active; AID 488927, 2010;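 active = membrane potential signal moved up or down beyond 5 SD of buffer control wells, in both duplicate plates, actives on both sides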;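 also: plate controls were assay buffer wells for no effect and DAMGO maximal-effect wells for full effect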
# TRPC4/MOR inh 2 = second check of whether TRPC6 modulators also affect mouse TRPC4. inhibition, % at 10 µM. shares compounds with TRPC6 inh. 55% of 2,400 active. HEK293 TRPC4/mu-opioid, membrane potential dye fluorescence; stimulated with maximal-effect DAMGO;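 active = drop in membrane potential signal beyond 5 SD of the control wells in both duplicate plates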;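 also: TRPC4 counter screen for TRPC6 hits run under conditions tuned for TRPC6 not TRPC4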
# TRPC6 inh conf = mouse TRPC6 channel inhibitors, confirmation, HEK293 cells, membrane potential dye, duplicate; ACh-evoked depolarization; AID 488960, 2010; inhibition, % at 10 µM; 43% of 3,300 active; shares compounds with TRPC6 inh;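 active = fluorescence ratio falls more than 5 SD below the full-stimulation control mean, in both duplicate runs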;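 also: integrated fluorescence ratio of peak minus minimum over baseline after agonist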
# TRPC6 act conf = mouse TRPC6 channel activators, confirmation, HEK293 cells, membrane potential dye, duplicate | shares compounds with TRPC6 inh | HEK293-TRPC6 membrane potential dye fluorescence, FDSS | activation, % at 10 µM | 11% of 2,800 active | AID 488961, 2010;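 active = ratio signal rise beyond 5 SD above unstimulated control wells' mean, seen in both duplicate runs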;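 also: plate controls were buffer EC0 wells for no effect and acetylcholine ECmax response for full effect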
# Numbers without * were called inactive; i = inactive; . = not tested or not shown.
SMILES,TRPC4 agonist,TRPC4 potent,TRPC4 block,TRPC6 act,TRPC6 inh,HEK293 MPD ctr-2,HEK293 MPD ctr 2-2,TRPC4/MOR mod,TRPC4/MOR inh 2,TRPC6 inh conf,TRPC6 act conf,others
COc1ccccc1N1C(=O)c2cccc3cccc(c23)C1=O,i,i,i,i,i,.,.,.,.,.,.,
O=C(CCl)Nc1cn(-c2ccccc2)nc1-c1ccccc1,i,i,i,i,i,.,.,.,.,.,.,
CCOC(=O)CN1C(=O)C(=O)N(Cc2c(Cl)cccc2Cl)C1=O,i,i,i,i,-5.57*,i,i,i,i,i,i,
CC1CCN(Cc2ccc(NC(=O)C3CCN(c4nnc(-n5cccc5)s4)CC3)cc2)CC1,i,i,i,i,-7.85*,.,.,.,.,i,i,TRPC4 spec 2=71.0%*;TRPC4 spec=i;HEK293 MPD ctr 2-1=i;HEK293 MPD ctr-1=i
Cn1c(=O)c(C#N)c(-c2ccc(F)cc2)c2cc(C(=O)c3cc(Cl)cc(Cl)c3O)cnc21,i,i,i,i,-9.38*,.,.,.,.,76.2%*,i,TRPC4 spec 2=43.5%*;TRPC4 spec=-13.3%*;HEK293 MPD ctr 2-1=i;HEK293 MPD ctr-1=-158.5%*
COc1cc2ccccc2cc1C(=O)Nc1ccc(N2CCN(C)CC2)cc1,i,i,i,i,-5.54*,i,i,-11.5%*,64.0%*,59.5%*,i,
Cn1ccnc1C1CCCCN1Cc1nc(Cc2cccc(C(F)(F)F)c2)no1 (centres undefined),i,i,i,i,-5.3*,136.5%*,i,32.0%*,27.0%*,i,.,
COc1ccc(C(=O)N2CCCCCC2)cc1OC1CCN(C(C)=O)CC1,i,i,i,i,i,.,.,.,.,.,.,
CCOC(=O)c1cnc2c(ccc3ccccc32)c1NCCCN(C)C,i,i,i,i,-6.42*,i,70.0%*,i,55.5%*,48.0%*,i,
Cc1nc2ccccc2n1Cc1ccccc1,i,i,i,i,i,.,.,.,.,.,.,
CCn1c(/N=C/c2c[nH]c3ccccc23)nc2ccccc21,i,i,i,i,-8.06*,.,.,.,.,53.1%*,i,TRPC4 spec 2=75.0%*;TRPC4 spec=-9.7%*;HEK293 MPD ctr 2-1=i;HEK293 MPD ctr-1=-165.0%*
CCOC(=O)c1ccc(Oc2nc(OC)cc(OC)n2)cc1,i,i,i,i,i,.,.,.,.,.,.,
Cc1cc([N+](=O)[O-])nn1Cc1ccc(C(=O)N/N=C/c2ccc(O)cc2O)cc1,i,i,i,i,i,.,.,.,.,.,.,
O=C(CN1CCCC1)Nc1c2c(nc3ccccc13)N(Cc1ccccc1)CC2,i,i,i,i,-6.1*,-311.5%*,i,-49.0%*,62.5%*,46.0%*,i,
CC1Cc2ccccc2N1C(=O)c1ccc(N2CCCCC2)c([N+](=O)[O-])c1 (centres undefined),i,i,i,i,-5.81*,i,i,i,i,i,i,
N=c1c(C(=O)NCC2CCCO2)cc2c(=O)n3ccccc3nc2n1Cc1ccccc1 (centres undefined),i,i,i,i,-7.4*,-125.0%*,78.0%*,-27.5%*,38.5%*,45.0%*,i,
CN(CC(=O)Nc1ccc(Cl)c(C(F)(F)F)c1)C(=O)CCN1C(=O)C2CC=CCC2C1=O (centres undefined),i,i,i,i,i,.,.,.,.,.,.,
Cc1[nH]c2ccccc2c1C(=O)C(=O)N1CCN(c2ccccc2F)CC1,i,i,i,i,i,.,.,.,.,.,.,
COCCNC(=O)C12CC3CC(CC(Cl)(C3)C1)C2,i,i,i,i,i,.,.,.,.,.,.,
O=C(c1ccccc1)N(c1ccccc1)C1C=CS(=O)(=O)C1 (centres undefined),i,i,i,i,-6.27*,i,i,i,i,i,i,
COC(=O)Cc1c[nH]c2cccc(OCC(O)CN(Cc3ccccc3)C(C)C)c12 (centres undefined),i,i,i,i,-7.2*,.,.,.,.,i,i,TRPC4 spec 2=71.5%*;TRPC4 spec=0.3%*;HEK293 MPD ctr 2-1=i;HEK293 MPD ctr-1=i
CCOc1ccccc1CN1CCNC(=O)C1CC(=O)NCCC1=CCCCC1 (centres undefined),i,i,i,i,i,.,.,.,.,.,.,

# Assay outcomes from PubChem.
